Laboratory results taken from ChEMBL document CHEMBL5321217, “Identification of pyrrolo[3',4':3,4]cyclohepta[1,2-d][1,2]oxazoles as promising new candidates for the treatment of lymphomas” (Eur J Med Chem, 2023).

What was measured:
Type in all cases: functional
SF-268 = assay: Antiproliferative activity against human SF-268 cells assessed as growth inhibition incubated for 72 hrs by MTT assay
SNB-19 = assay: Antiproliferative activity against human SNB-19 cells assessed as growth inhibition incubated for 72 hrs by MTT assay
SK-MEL-2 = assay: Antiproliferative activity against human SK-MEL-2 cells assessed as growth inhibition incubated for 72 hrs by MTT assay
IGROV-1 = assay: Antiproliferative activity against human IGROV-1 cells assessed as growth inhibition incubated for 72 hrs by MTT assay
OVCAR-4 = assay: Antiproliferative activity against human OVCAR-4 cells assessed as growth inhibition incubated for 72 hrs by MTT assay
[1] = Antiproliferative activity against human HBL1 cells assessed as reduction in cell proliferation at 1 uM measured after 72 hrs by MTT assay relative to control; set-up: scale not given: the % may be the effect or the level left
Outline: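 Single-dose screen at 1 μM for 72 h at 37 °C, 5% CO2 (DMSO ≤0.1%). Cells in RPMI-1640 with 20% FBS, seeded at 5,000–10,000 cells/well. MTT added for 4 h, SDS lysis, A570 read with medium-only blanks. Percent proliferation relative to untreated cells, run in triplicate.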

UACC-257 = assay: Antiproliferative activity against human UACC-257 cells assessed as growth inhibition incubated for 72 hrs by assay
SK-MEL-28 = assay: Antiproliferative activity against human SK-MEL-28 cells assessed as growth inhibition incubated for 72 hrs by MTT assay
TK-10 = assay: Antiproliferative activity against human TK-10 cells assessed as growth inhibition incubated for 72 hrs by MTT assay

SMILES | GI50 (SF-268) | GI50 (SNB-19) | GI50 (SK-MEL-2) | GI50 (IGROV-1) | GI50 (OVCAR-4) | Activity [1] | GI50 (UACC-257) | GI50 (SK-MEL-28) | GI50 (TK-10)
COc1ccc(Cn2cc3c(c2-c2cc(OC)c(OC)c(OC)c2)CCCc2cnoc2-3)cc1 | 4720 nM | 1530 nM | 1610 nM | 560 nM | 4970 nM | >50% | – | – | –
COc1ccc(Cn2cc3c(c2-c2cc(OC)c(OC)c(OC)c2)CCCc2cnoc2-3)cc1N | 1450 nM | 810 nM | – | 1560 nM | – | >50% | 580 nM | 2930 nM | 96600 nM
